Diaph inh CS: counter-screen for diaphorase-based assays: diaphorase inhibitors and chemical oxidizers; diaphorase resazurin-to-resorufin fluorescence, NADH, 16 min; bacterial (C. kluyveri) enzyme, not human; inhibition, % at 20 µM; 190,000 compounds, 0.69% hits;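 active = primary screen inhibition at 20 µM above a set limit, cut at about 50% in these data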;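 note: plate controls were DMSO with full reaction for no effect and wells lacking NADH for full effect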
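Assay system: diaphorase enzyme from Clostridium kluyveri. Quantity: enzyme working solution with 0.14 U/mL diaphorase. Schedule: reaction incubation of 16 min at room temperature. Technique: resorufin fluorescence, excitation 544 nm, emission 590 nm. Controls: No-NADH positive control and DMSO neutral control.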
G6PDH CS: inhibits Leuconostoc G6PDH, flagging false hits in G6PDH-based assays; Purified L. mesenteroides G6PDH, diaphorase/resazurin coupled fluorescence, 45 min; inhibition, % at 5 µM; 200,000 compounds, 0.12% hits; AID 1020; in the data active = inhibition above about 50%
Diaphorase act: diaphorase activation or chemical reduction counter-screen. activation factor at 20 µM. 190,000 compounds, 0.005% hits. AID 1229. Diaphorase/resazurin coupled assay, resorufin fluorescence, 16 min; stronger effect = higher value; 1 = vehicle wells, 0 = NADH-free wells;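 active = diaphorase activity raised at least twofold by the compound at 20 µM; inactive = activation factor below 2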
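Material: purified diaphorase enzyme from Clostridium kluyveri / Medium: HEPES pH 7.4 buffer with MgCl2 and Tween 20 / Schedule: enzyme reaction of 16 min at room temperature / Measured by: resorufin fluorescence, excitation 544 nm, emission 590 nm / Evaluation: rise in resorufin formation, marking diaphorase activation or chemical reduction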
PMI act: phosphomannose isomerase (human) activation | P34949 | purified human PMI, coupled resazurin fluorescence, 20 min; stronger effect = higher value; 1 = vehicle control, 0 substrate-free wells | activation factor at 20 µM | 190,000 compounds, 0.005% hits | AID 1214;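 active = activation factor of 2 or more at 20 µM, relative to plate controls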
Target sequence (P34949 whole entry, looked up): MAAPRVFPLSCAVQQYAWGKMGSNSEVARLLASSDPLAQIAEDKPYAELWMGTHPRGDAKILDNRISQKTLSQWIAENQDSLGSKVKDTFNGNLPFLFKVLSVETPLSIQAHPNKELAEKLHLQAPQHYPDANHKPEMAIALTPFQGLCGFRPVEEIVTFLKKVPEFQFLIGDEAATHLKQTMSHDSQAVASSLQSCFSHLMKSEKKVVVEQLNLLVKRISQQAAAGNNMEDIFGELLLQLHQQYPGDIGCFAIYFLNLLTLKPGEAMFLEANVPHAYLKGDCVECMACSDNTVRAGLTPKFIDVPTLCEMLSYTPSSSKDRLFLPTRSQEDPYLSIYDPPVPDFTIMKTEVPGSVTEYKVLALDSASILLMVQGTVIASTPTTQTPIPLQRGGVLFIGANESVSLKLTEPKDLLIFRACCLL
PMI act satM6P: PMI (human) activation, high substrate; 190,000 compounds, 0.34% hits; coupled PMI enzyme assay, resazurin fluorescence, 20 min; stronger effect = higher value; 1 = untreated enzyme, 0 = substrate-free blank; activation factor at 20 µM; AID 1216;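 active = activation factor of 2 or more at 20 µM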
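Test system: human phosphomannose isomerase with PGI, G6PDH, diaphorase coupling enzymes; Amount: PMI at 15 ng/mL final; Reagent: Mannose-6-phosphate 1.0 mM (near-saturating) plus 0.22 mM NADP+; Timing: 20 min, room temperature; Technique: resorufin fluorescence at Ex 544/Em 590 nm; Dosing: 20 µM single dose.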
Starred values were filed as active, the others as inactive. Most compounds without a hit are left out; they make up all but 1.1% or so of the library.

SMILES	Diaph inh CS	G6PDH CS	Diaphorase act	PMI act	PMI act satM6P
Cc1ccc(NC(=O)CCNCc2ccco2)cc1S(=O)(=O)N(C)C	4	2	1	1	1
COCCNc1c(-c2cc3ccc(C)c(C)c3[nH]c2=O)nc2ccccn12	10	8	0.9	0.9	0.8
CN(C)c1ccc2c(O)cc(=O)n(C)c2c1	60*	7	0.4	0.5	0.4
CCOC(=O)C1(Cc2cccc(F)c2)CCN(C(=O)c2ccoc2C)CC1	18	9	0.8	0.9	1
O=S(=O)(Nc1cc(Sc2ncn[nH]2)c(O)c2ccccc12)c1ccccc1	18	54*	0.8	0	0.1
CCOc1cc2c(C#N)c(N3CCNCC3)nc(N)c2c(N)n1	46	18	0.5	0.3	0.4
O=C(CCC(=O)c1ccc(F)cc1)Nc1ccccc1Cl	13	4	0.9	0.9	0.9
CCOC(=O)c1cn(CC)c2cc(Cl)c([N+](=O)[O-])cc2c1=O	11	-4	0.9	1.1	1.1
COc1ccc(CN2C(=O)/C(=C/c3ccc(-c4ccc(Cl)c(C(=O)O)c4)o3)SC2=S)cc1	36	1	0.6	1.5	1.7
CC(C)(C)C(=O)CNCC(=O)C(C)(C)C	-23	12	1.2	1.8	2.1*
NS(=O)(=O)c1ccc(CCNC(=O)COC(=O)CCSc2ccc(Cl)cc2)cc1	5	9	0.9	1	1
Cc1ccc(S(=O)(=O)CCNC(=O)Cc2ccc(Cl)cc2)cc1	2	3	1	1	1
CC1CCCC/C1=N\NC(=S)Nc1cccnc1 (centres undefined)	14	3	0.9	1.7	1.9
CC(=O)Oc1ccc(C(=O)[C@H]2[C@H]3C(=O)N(c4ccc5ccccc5c4)C(=O)[C@H]3[C@@H]3C=CC=NN32)cc1	25	1	0.8	1.6	2.1*
COCc1cc(N2CCOCC2)nc(SCc2ccc(Cl)cc2)n1	9	22	0.9	1.1	1
O=C(Nc1ccc(Cl)cc1)[C@@H]1[C@@H]2C(=O)N(c3ccc(Cl)cc3)C(=O)[C@@H]2[C@H]2C=CC=NN21	14	2	0.9	1.6	1.9
Cc1cc2cc(CCNC(=O)c3ccc(S(=O)(=O)N4CCOCC4)cc3)c(=O)[nH]c2cc1C	58*	3	0.4	0.8	0.9
Cc1ccc2c(C)nc(SC(C(=O)c3ccccc3)c3ccccc3)nc2c1 (centres undefined)	-1	-2	1	1	1.1
COCCn1c(SCc2nc3sc(C(=O)OC)c(C)c3c(=O)[nH]2)nc2ccccc21	-5	7	1.1	1.2	1.2
O=[N+]([O-])c1ccccc1NC(=S)N/N=C/c1ccc(O)c(O)c1	72*	11	0.3	0.5	1
Cc1ccc(-c2ccc(=O)n(CC(=O)NCCN3CCCCC3C)n2)cc1 (centres undefined)	53*	10	0.5	0.5	0.4
CC(=O)NC(c1ccc(Cl)cc1)c1c(O)ccc2ccc(O)cc12 (centres undefined)	26	54*	0.7	0.7	0.3
O=[N+]([O-])c1ccccc1N/N=C1\CC2CC=CC12 (centres undefined)	61*	-1	0.4	1	0.9
Cc1cc(=S)cc(C)n1CCO	6	-1	0.9	1.6	2.4*
COc1cc(OC)cc(C(=O)NC(=S)Nc2ccc(Cl)c(C(=O)O)c2)c1	28	-2	0.7	1	1
SMILES	Diaph inh CS	G6PDH CS	Diaphorase act	PMI act	PMI act satM6P
COc1ccc(C)cc1NC(=O)N1CCCc2ccccc21	3	8	1	1	0.9
O=C(NCc1ccc2c(c1)OCO2)c1ccc(S(=O)(=O)N2CCOCC2)cc1	-8	2	1.1	1.1	1.1
O=c1[nH]c2ccccc2nc1C(Cl)c1ccccc1 (centres undefined)	20	4	0.8	1.6	2.1*
CCCCNC(=O)Oc1cc(CCl)on1	70*	7	0.3	1.1	1
CC(=O)c1ccc2noc(-c3ccc(C)cc3)c2c1	3	2	1	1.9	2*
O=C(CCC1CCCN(C2C3CC4CC(C3)CC2C4)C1)NCc1ccc(F)c(F)c1 (centres undefined)	17	12	0.8	0.9	0.9
NC(=O)N1CCC2(CC1)NC(=O)N(c1ccccc1)N2	8	18	0.9	1.6	2.5*
COc1cc2c(C#N)c(N3CCc4ccccc4C3)nc(N)c2c(N)n1	61*	-28	0.4	0.4	0.4
CN=c1scc(-c2ccc(F)cc2)n1/N=C/c1ccc(O)c(O)c1	50*	18	0.5	0.5	0.8
C/C(N)=C(/C#N)C(=O)COC(=O)c1ccc(C#N)cc1	15	0	0.8	1.1	1
CC(C)CNC(=O)CN(c1cccc(Cl)c1)S(C)(=O)=O	8	10	0.9	1	1
CN(CCOC(=O)c1cccc(F)c1)Cc1ccccc1	10	-5	0.9	1	1.1
CSc1nncn1/N=C/c1ccc([N+](=O)[O-])cc1	0	2	1	1	1
Oc1ccc(/C=N/n2cc(-c3ccccc3)[nH]c2=S)cc1	53*	-12	0.5	0.9	0.9
O=[N+]([O-])c1cc(/C=N\Nc2nccs2)ccc1O	90*	4	0.1	0.9	0.9
O=C1C=C(NCc2ccccc2)c2ccccc2C1=O	-15	53*	1.1	0.7	0.9
Oc1c(C=NCc2ccccc2)sc2ccccc12	6	6	0.9	1	1
COCC(C)n1c(C)cc(C(=O)COC(=O)/C=C/c2cccc(F)c2)c1C (centres undefined)	20	0	0.8	0.9	1
CC(C)(C)c1ccc(/C=N/Nc2cccc(C(=O)O)c2)cc1	13	3	0.9	1.7	2*
O=C(/C=C/c1ccccc1[N+](=O)[O-])N1CCN(c2ccccc2F)CC1	14	7	0.9	0.9	0.9
O=C(N/N=C/c1ccncc1)c1cccc(NC(=O)c2ccc(Cl)cc2)c1	-36	-10	1.4	1.6	2.4*
COC(=O)c1cc(O)c(O)c(O)c1	50*	22	0.5	0.7	0.9
O=C1c2ccccc2C(=O)c2c1oc(C(F)(F)F)c2C(=O)c1ccccc1	6	57*	0.9	1.3	1.3
COc1ccc(CCNC(=O)C(=O)NCc2ccc(Cl)cc2)cc1OC	-15	2	1.2	1.1	1.1
CCn1c(=O)c(-[n+]2ccccc2)c(O)c2ccccc21	53*	-14	0.5	0.5	0.6
C#Cc1ccc([C@H]2C=C(C(=O)N3CCN(Cc4ccc5c(c4)OCO5)CC3)O[C@@H](OCC)[C@@H]2CCCO)cc1	55*	7	0.4	0.9	0.9
CCN(C(=O)CSc1nnc(-c2ccc(Cl)cc2)n1C)C1CCS(=O)(=O)C1 (centres undefined)	5	1	1	1.1	1.1
CCc1nc2c(c(=O)c3ccccc3n2C)c(=O)n1-c1ccc(F)cc1	74*	-1	0.3	0.9	0.9
